Experimental data taken from ChEMBL document CHEMBL2040734, “Benzothiazoles: search for anticancer agents” (2012).

Legend:
Assay type in all cases: functional
A549 [1] = experiment: Cytotoxicity against human A549 cells assessed as cell growth at 0.1 uM after 48 hrs by sulforhodamine B assay; details: A549, 48 h, read-out: Activity
Summary of the method: (§1)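 NCI-60 five-dose screen. Cells were grown in RPMI 1640 with 5% FBS and 2 mM L-glutamine and preincubated 24 h. Compound (DMSO stock) was tested at 0.01, 0.1, 1, 10 and 100 µM for 48 h at 37 °C. Cells were fixed in situ with cold TCA (final 10%) and stained with 0.4% SRB. A515 was read, and percent growth was calculated against time-zero and control plates.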

SF-268 = experiment: Cytotoxicity against human SF268 cells assessed as cell growth at 0.1 uM after 48 hrs by sulforhodamine B assay; details: SF-268, 48 h, read-out: Activity
UACC-62 [2] = experiment: Cytotoxicity against human UACC62 cells assessed as cell growth at 0.1 uM after 48 hrs by sulforhodamine B assay; details: UACC-62, 48 h, read-out: Activity
SK-MEL-2 = experiment: Cytotoxicity against human SK-MEL-2 cells assessed as cell growth at 100 uM after 48 hrs by sulforhodamine B assay; details: SK-MEL-2, 48 h, read-out: Activity
UACC-62 [3] = experiment: Cytotoxicity against human UACC62 cells assessed as cell growth at 100 uM after 48 hrs by sulforhodamine B assay; details: UACC-62, 48 h, read-out: Activity
NCI/ADR-RES = experiment: Cytotoxicity against human NCI/ADR-RES cells assessed as cell growth at 100 uM after 48 hrs by sulforhodamine B assay; details: read-out: Activity
A498 = experiment: Cytotoxicity against human A498 cells assessed as cell growth at 100 uM after 48 hrs by sulforhodamine B assay; details: A498, 48 h, read-out: Activity; summary of the method: as §1
UO-31 [4] = experiment: Cytotoxicity against human UO31 cells assessed as cell growth at 0.1 uM after 48 hrs by sulforhodamine B assay; details: UO-31, 48 h, read-out: Activity
A549 [5] = experiment: Cytotoxicity against human A549 cells assessed as cell growth at 1 uM after 48 hrs by sulforhodamine B assay; details: A549, 48 h, read-out: Activity; summary of the method: as §1
U-251 = experiment: Cytotoxicity against human U251 cells assessed as cell growth at 1 uM after 48 hrs by sulforhodamine B assay; details: U-251, 48 h, read-out: Activity
CCRF-CEM [6] = experiment: Cytotoxicity against human CCRF-CEM cells assessed as cell growth at 10 uM after 48 hrs by sulforhodamine B assay; details: read-out: Activity
Summary of the method: (§2)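 CCRF-CEM suspension leukemia cells in RPMI 1640 with 5% FBS and 2 mM L-glutamine, plated 24 h before dosing. Five concentrations (0.01–100 µM) were applied from a DMSO stock for 48 h at 37 °C. Settled cells were fixed with 80% TCA (final 16%) and stained with SRB, with read-out at 515 nm. Percent growth was derived from time-zero and control absorbances.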

HT-29 = experiment: Cytotoxicity against human HT-29 cells assessed as cell growth at 10 uM after 48 hrs by sulforhodamine B assay; details: HT-29, 48 h, read-out: Activity
Summary of the method: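 Five-dose NCI panel run at 0.01, 0.1, 1, 10 and 100 µM. Cells were in RPMI 1640 with 5% FBS and 2 mM L-glutamine, seeded at 5000–40,000 cells/well and pre-incubated 24 h. Drug was diluted from a DMSO stock into medium with 50 µg/ml gentamicin. Exposure was 48 h at 37 °C, 5% CO2. Cells were fixed with cold TCA and stained with 0.4% SRB, read at 515 nm. Percent growth came from time-zero, control and test absorbances.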

Malme-3M = experiment: Cytotoxicity against human MALME-3M cells assessed as cell growth at 10 uM after 48 hrs by sulforhodamine B assay; details: read-out: Activity
MDA-MB-435 = experiment: Cytotoxicity against human MDA-MB-435 cells assessed as cell growth at 10 uM after 48 hrs by sulforhodamine B assay; details: MDA-MB-435, 48 h, read-out: Activity
CCRF-CEM [7] = experiment: Cytotoxicity against human CCRF-CEM cells assessed as cell growth at 100 uM after 48 hrs by sulforhodamine B assay; details: read-out: Activity; summary of the method: as §2
SR = experiment: Cytotoxicity against human SR cells assessed as cell growth at 100 uM after 48 hrs by sulforhodamine B assay; details: read-out: Activity
RPMI-8226 [8] = experiment: Growth inhibition of human RPMI8226 cells after 48 hrs by sulforhodamine B assay; details: RPMI-8226, 48 h; for CC50: read-out: LC50 (the source's name)
Summary of the method: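 Leukemia suspension lines were grown in RPMI 1640 with 5% FBS and 2 mM L-glutamine and plated at 5000–40,000 cells/well with 24 h preincubation. They were treated at 0.01, 0.1, 1, 10 and 100 µM (DMSO stock) for 48 h at 37 °C. Settled cells were fixed with 80% TCA (16% final) and stained with 0.4% SRB in 1% acetic acid, then read at 515 nm. GI50 was calculated against time-zero and control wells.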

COLO 205 = experiment: Growth inhibition of human COLO205 cells after 48 hrs by sulforhodamine B assay; details: COLO 205, 48 h; for CC50: read-out: LC50 (the source's name)
Summary of the method: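 Cells were in RPMI 1640 with 5% FBS and pre-incubated 24 h. Read-out was TCA fixation, SRB staining and absorbance at 515 nm. GI50 was the concentration where [(Ti−Tz)/(C−Tz)]×100 = 50, taken from log concentration vs % growth curves. It is given as ">" the top concentration when not reached.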

HCT-116 = experiment: Growth inhibition of human HCT116 cells after 48 hrs by sulforhodamine B assay; details: HCT-116, 48 h; for CC50: read-out: LC50 (the source's name)
Summary of the method: (§3)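 Adherent NCI-60 lines were grown in RPMI 1640 with 5% FBS and 2 mM L-glutamine, plated at 5000–40,000 cells/well and preincubated 24 h. They were then exposed to five concentrations (0.01–100 µM, from a DMSO stock) for 48 h at 37 °C, 5% CO2. Cells were fixed with cold TCA (10% final, 60 min, 4 °C) and stained with 0.4% SRB. Dye was solubilized in 10 mM Tris base and A515 read. GI50 was derived from time-zero, control and treated absorbances.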

UO-31 [9] = experiment: Growth inhibition of human UO31 cells after 48 hrs by sulforhodamine B assay; details: UO-31, 48 h; for CC50: read-out: LC50 (the source's name); summary of the method: as §3
RPMI-8226 [10] = experiment: Cytotoxicity against human RPMI8226 cells assessed as cell growth at 0.01 uM after 48 hrs by sulforhodamine B assay; details: RPMI-8226, 48 h, read-out: Activity
SF-295 = experiment: Cytotoxicity against human SF295 cells assessed as cell growth at 0.01 uM after 48 hrs by sulforhodamine B assay; details: SF-295, 48 h, read-out: Activity
UACC-62 [11] = experiment: Cytotoxicity against human UACC62 cells assessed as cell growth at 0.01 uM after 48 hrs by sulforhodamine B assay; details: UACC-62, 48 h, read-out: Activity
OVCAR-3 = experiment: Cytotoxicity against human OVCAR3 cells assessed as cell growth at 0.01 uM after 48 hrs by sulforhodamine B assay; details: OVCAR-3, 48 h, read-out: Activity
OVCAR-4 = experiment: Cytotoxicity against human OVCAR4 cells assessed as cell growth at 0.01 uM after 48 hrs by sulforhodamine B assay; details: OVCAR-4, 48 h, read-out: Activity

Cc1ccc2nc(Nc3c(C)cccc3C)sc2c1
growth at 0.1 µM (A549 [1]): 108% | growth at 0.1 µM (SF-268): 100% | growth at 0.1 µM (UACC-62 [2]): 85% | growth at 100 µM (SK-MEL-2): 53% | growth at 100 µM (UACC-62 [3]): 37% | growth at 100 µM (NCI/ADR-RES): 46% | growth at 100 µM (A498): 60% | growth at 0.1 µM (UO-31 [4]): 97% | growth at 1 µM (A549 [5]): 83% | growth at 1 µM (U-251): 80% | growth at 10 µM (CCRF-CEM [6]): 58% | growth at 10 µM (HT-29): 10% | growth at 10 µM (Malme-3M): 45% | growth at 10 µM (MDA-MB-435): -26% | growth at 100 µM (CCRF-CEM [7]): 83% | growth at 100 µM (SR): 22% | GI50 (RPMI-8226 [8]): > 100 µM | TGI (RPMI-8226 [8]): > 100 µM | CC50 (RPMI-8226 [8]): > 100 µM | TGI (COLO 205): > 100 µM | CC50 (COLO 205): > 100 µM | GI50 (HCT-116): 2.3 µM | TGI (HCT-116): > 100 µM | CC50 (HCT-116): > 100 µM | TGI (UO-31 [9]): > 100 µM | CC50 (UO-31 [9]): > 100 µM | growth at 0.01 µM (RPMI-8226 [10]): 101% | growth at 0.01 µM (SF-295): 91% | growth at 0.01 µM (UACC-62 [11]): 92% | growth at 0.01 µM (OVCAR-3): 101% | growth at 0.01 µM (OVCAR-4): 97%

Clc1cccc(Cl)c1Nc1nc2cccc(Cl)c2s1
growth at 0.1 µM (A549 [1]): 99% | growth at 0.1 µM (SF-268): 97% | growth at 0.1 µM (UACC-62 [2]): 86% | growth at 100 µM (SK-MEL-2): -44% | growth at 100 µM (UACC-62 [3]): -94% | growth at 100 µM (NCI/ADR-RES): -55% | growth at 100 µM (A498): -92% | growth at 0.1 µM (UO-31 [4]): 56% | growth at 1 µM (A549 [5]): 55% | growth at 1 µM (U-251): 68% | growth at 10 µM (CCRF-CEM [6]): -34% | growth at 10 µM (HT-29): -71% | growth at 10 µM (Malme-3M): -84% | growth at 10 µM (MDA-MB-435): -77% | growth at 100 µM (CCRF-CEM [7]): -12% | growth at 100 µM (SR): -32% | GI50 (RPMI-8226 [8]): 0.829 µM | TGI (RPMI-8226 [8]): 5.05 µM | CC50 (RPMI-8226 [8]): > 100 µM | GI50 (COLO 205): 1.4 µM | TGI (COLO 205): 2.81 µM | CC50 (COLO 205): 5.67 µM | GI50 (HCT-116): 1.01 µM | TGI (HCT-116): 2.19 µM | CC50 (HCT-116): 4.75 µM | GI50 (UO-31 [9]): 0.161 µM | TGI (UO-31 [9]): 1.67 µM | CC50 (UO-31 [9]): 4.44 µM | growth at 0.01 µM (RPMI-8226 [10]): 103% | growth at 0.01 µM (SF-295): 93% | growth at 0.01 µM (UACC-62 [11]): 94% | growth at 0.01 µM (OVCAR-3): 98% | growth at 0.01 µM (OVCAR-4): 94%
